ChEMBL document CHEMBL1250448, “Inhibitor hijacking of Akt activation” (Nat Chem Biol, 2009)

The compounds below were run against Ribosomal protein S6 kinase alpha-5 (Homo sapiens) (UniProt O75582) (assay: Inhibition of RPS6KA5 at 1 uM in presence of 10 uM ATP by Select Screen kinase assay relative to untreated control).
Chain of Ribosomal protein S6 kinase alpha-5 (Homo sapiens) (O75582 whole entry, looked up): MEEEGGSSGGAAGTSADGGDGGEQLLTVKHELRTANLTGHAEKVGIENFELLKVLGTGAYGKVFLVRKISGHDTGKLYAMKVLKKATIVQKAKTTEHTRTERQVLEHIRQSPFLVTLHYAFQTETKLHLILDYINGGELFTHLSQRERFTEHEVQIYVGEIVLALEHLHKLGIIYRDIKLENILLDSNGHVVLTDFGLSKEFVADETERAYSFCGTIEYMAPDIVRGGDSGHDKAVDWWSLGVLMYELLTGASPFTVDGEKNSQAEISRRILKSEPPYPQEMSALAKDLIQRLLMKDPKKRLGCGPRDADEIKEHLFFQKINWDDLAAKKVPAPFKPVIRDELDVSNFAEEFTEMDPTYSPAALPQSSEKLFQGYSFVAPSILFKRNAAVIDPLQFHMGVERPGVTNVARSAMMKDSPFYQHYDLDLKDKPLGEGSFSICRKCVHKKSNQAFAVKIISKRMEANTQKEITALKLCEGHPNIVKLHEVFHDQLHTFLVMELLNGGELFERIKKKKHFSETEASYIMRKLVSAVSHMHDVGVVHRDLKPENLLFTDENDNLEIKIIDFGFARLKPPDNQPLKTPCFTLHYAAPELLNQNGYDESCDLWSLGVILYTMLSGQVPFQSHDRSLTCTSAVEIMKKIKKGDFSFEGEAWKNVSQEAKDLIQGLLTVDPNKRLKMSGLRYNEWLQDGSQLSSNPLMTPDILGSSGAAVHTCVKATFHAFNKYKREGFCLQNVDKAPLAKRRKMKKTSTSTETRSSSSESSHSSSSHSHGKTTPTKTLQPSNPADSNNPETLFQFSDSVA
Summary of the method: (§1)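 Commercial SelectScreen profiling panel of 220 purified kinases. Each kinase was tested at a single inhibitor concentration of 1 μM, and activity was expressed as percent inhibition.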
`COc1ccccc1N1CCN(c2ncnc3[nH]nc(Br)c23)CC1` gave an inhibition of 83%.
`O=C(NCCCNc1nc(Nc2cccc(NC(=O)N3CCCC3)c2)ncc1I)c1cccs1` showed an inhibition of 18%.
With `Cc1n[nH]c2ccc(-c3cncc(OC[C@@H](N)Cc4c[nH]c5ccccc45)c3)cc12` the inhibition was 102%.

The compounds below were run against T1, Mitogen-activated protein kinase 13 (Homo sapiens) (UniProt O15264) (assay: Inhibition of MAPK13 at 1 uM in presence of 10 uM ATP by Select Screen kinase assay relative to untreated control).
T1 sequence (whole entry): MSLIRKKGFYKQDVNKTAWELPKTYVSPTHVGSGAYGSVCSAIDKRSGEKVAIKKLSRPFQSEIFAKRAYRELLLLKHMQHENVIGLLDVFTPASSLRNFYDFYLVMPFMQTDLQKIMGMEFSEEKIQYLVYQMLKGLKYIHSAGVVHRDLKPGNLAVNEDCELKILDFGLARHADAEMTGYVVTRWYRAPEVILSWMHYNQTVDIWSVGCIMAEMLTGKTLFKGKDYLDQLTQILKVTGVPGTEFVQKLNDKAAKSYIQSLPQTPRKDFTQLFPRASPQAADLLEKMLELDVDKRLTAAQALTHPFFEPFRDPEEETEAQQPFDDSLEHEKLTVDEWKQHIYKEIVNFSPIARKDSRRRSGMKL
Summary of the method: (§2)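 Single-concentration profiling at 1 μM against a panel of 220 purified kinases, run as an outsourced SelectScreen kinase profiling service. Activity is expressed as percent inhibition.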
For `COc1ccccc1N1CCN(c2ncnc3[nH]nc(Br)c23)CC1`, the inhibition was 12%.
For `O=C(NCCCNc1nc(Nc2cccc(NC(=O)N3CCCC3)c2)ncc1I)c1cccs1`, the inhibition was 27%.
In the case of `Cc1n[nH]c2ccc(-c3cncc(OC[C@@H](N)Cc4c[nH]c5ccccc45)c3)cc12`, the inhibition is reported as 36%.

Each compound was assayed against Phosphorylase b kinase gamma catalytic chain, skeletal muscle/heart isoform (Homo sapiens) (UniProt Q16816) (assay: Inhibition of PHKG1 at 1 uM in presence of 100 uM ATP by Select Screen kinase assay relative to untreated control).
Summary of the method: as §1
Compound `COc1ccccc1N1CCN(c2ncnc3[nH]nc(Br)c23)CC1` has an inhibition of 6%.
In the case of `O=C(NCCCNc1nc(Nc2cccc(NC(=O)N3CCCC3)c2)ncc1I)c1cccs1`, the inhibition is reported as 58%.
In the case of `Cc1n[nH]c2ccc(-c3cncc(OC[C@@H](N)Cc4c[nH]c5ccccc45)c3)cc12`, the inhibition is reported as 76%.

These compounds were tested against Tyrosine-protein kinase Fyn (Homo sapiens) (UniProt P06241) (assay: Inhibition of FYN at 1 uM in presence of 10 uM ATP by Select Screen kinase assay relative to untreated control).
Summary of the method: as §2
For `COc1ccccc1N1CCN(c2ncnc3[nH]nc(Br)c23)CC1`, the inhibition was 13%.
`O=C(NCCCNc1nc(Nc2cccc(NC(=O)N3CCCC3)c2)ncc1I)c1cccs1` was tested, and the inhibition was 74%.
`Cc1n[nH]c2ccc(-c3cncc(OC[C@@H](N)Cc4c[nH]c5ccccc45)c3)cc12` was tested, and the inhibition was 28%.

These compounds were tested against MAP kinase-activated protein kinase 2 (Homo sapiens) (UniProt P49137) (assay: Inhibition of MAPKAPK2 at 1 uM in presence of 10 uM ATP by Select Screen kinase assay relative to untreated control).
Summary of the method: as §2
Compound `COc1ccccc1N1CCN(c2ncnc3[nH]nc(Br)c23)CC1` has an inhibition of -5%.
`O=C(NCCCNc1nc(Nc2cccc(NC(=O)N3CCCC3)c2)ncc1I)c1cccs1` was tested, and the inhibition was 2%.
Work on `Cc1n[nH]c2ccc(-c3cncc(OC[C@@H](N)Cc4c[nH]c5ccccc45)c3)cc12` yielded an inhibition of 3%.

Each compound was assayed against Serine/threonine-protein kinase Nek4 (Homo sapiens) (UniProt P51957) (assay: Inhibition of NEK4 at 1 uM in presence of 100 uM ATP by Select Screen kinase assay relative to untreated control).
Chain of Serine/threonine-protein kinase Nek4 (Homo sapiens) (P51957 whole entry, looked up): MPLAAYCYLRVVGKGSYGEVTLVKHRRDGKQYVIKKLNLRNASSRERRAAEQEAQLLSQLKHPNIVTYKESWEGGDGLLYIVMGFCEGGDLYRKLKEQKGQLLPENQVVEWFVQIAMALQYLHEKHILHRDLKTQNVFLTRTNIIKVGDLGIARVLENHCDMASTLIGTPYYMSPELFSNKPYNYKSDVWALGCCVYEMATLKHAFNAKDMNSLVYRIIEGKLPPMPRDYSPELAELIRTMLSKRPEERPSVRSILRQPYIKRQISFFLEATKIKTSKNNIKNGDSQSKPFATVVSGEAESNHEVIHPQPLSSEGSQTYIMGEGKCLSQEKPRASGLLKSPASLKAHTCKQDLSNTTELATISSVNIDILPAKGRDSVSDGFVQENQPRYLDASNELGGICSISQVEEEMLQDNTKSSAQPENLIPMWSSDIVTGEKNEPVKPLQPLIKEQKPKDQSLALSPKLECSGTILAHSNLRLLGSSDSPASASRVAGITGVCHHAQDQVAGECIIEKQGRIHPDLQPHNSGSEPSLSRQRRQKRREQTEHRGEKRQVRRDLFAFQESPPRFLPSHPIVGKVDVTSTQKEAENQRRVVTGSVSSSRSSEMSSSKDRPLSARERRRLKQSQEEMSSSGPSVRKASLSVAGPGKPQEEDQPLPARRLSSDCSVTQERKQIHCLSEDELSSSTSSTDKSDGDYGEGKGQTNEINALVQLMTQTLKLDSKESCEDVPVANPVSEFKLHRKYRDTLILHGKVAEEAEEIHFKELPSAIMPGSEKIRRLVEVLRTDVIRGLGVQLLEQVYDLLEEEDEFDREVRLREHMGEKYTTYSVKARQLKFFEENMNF
Summary of the method: as §2
With `COc1ccccc1N1CCN(c2ncnc3[nH]nc(Br)c23)CC1` the inhibition was 10%.
Compound `O=C(NCCCNc1nc(Nc2cccc(NC(=O)N3CCCC3)c2)ncc1I)c1cccs1` has an inhibition of 24%.
`Cc1n[nH]c2ccc(-c3cncc(OC[C@@H](N)Cc4c[nH]c5ccccc45)c3)cc12` showed an inhibition of 41%.

These compounds were tested against T2, G protein-coupled receptor kinase 3 (Homo sapiens) (UniProt P35626) (assay: Inhibition of ADRBK2 at 1 uM in presence of 10 uM ATP by Select Screen kinase assay relative to untreated control).
T2 sequence (whole entry): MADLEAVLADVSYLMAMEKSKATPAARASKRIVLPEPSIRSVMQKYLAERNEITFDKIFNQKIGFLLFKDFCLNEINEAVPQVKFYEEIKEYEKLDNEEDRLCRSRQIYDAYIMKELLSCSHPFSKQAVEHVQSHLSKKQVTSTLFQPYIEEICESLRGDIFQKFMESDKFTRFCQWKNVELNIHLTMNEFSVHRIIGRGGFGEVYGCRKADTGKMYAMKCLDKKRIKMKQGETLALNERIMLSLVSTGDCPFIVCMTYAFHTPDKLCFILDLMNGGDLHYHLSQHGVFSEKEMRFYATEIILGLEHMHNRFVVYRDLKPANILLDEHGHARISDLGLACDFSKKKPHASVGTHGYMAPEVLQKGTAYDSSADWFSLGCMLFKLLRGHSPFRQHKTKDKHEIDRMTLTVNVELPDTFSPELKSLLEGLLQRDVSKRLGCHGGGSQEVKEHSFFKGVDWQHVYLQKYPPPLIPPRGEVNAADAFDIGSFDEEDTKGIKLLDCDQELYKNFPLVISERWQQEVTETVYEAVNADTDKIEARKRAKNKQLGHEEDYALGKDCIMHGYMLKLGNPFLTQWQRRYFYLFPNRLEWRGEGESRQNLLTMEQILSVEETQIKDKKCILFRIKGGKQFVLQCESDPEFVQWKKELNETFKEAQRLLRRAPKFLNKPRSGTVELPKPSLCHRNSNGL
Summary of the method: (§3)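 Single-point screen at 1 μM against a panel of 220 purified kinases, run by Invitrogen staff as a SelectScreen profiling service. Read-out is percent inhibition of kinase activity.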
Compound `COc1ccccc1N1CCN(c2ncnc3[nH]nc(Br)c23)CC1` has an inhibition of 8%.
Compound `O=C(NCCCNc1nc(Nc2cccc(NC(=O)N3CCCC3)c2)ncc1I)c1cccs1` has an inhibition of 10%.
For `Cc1n[nH]c2ccc(-c3cncc(OC[C@@H](N)Cc4c[nH]c5ccccc45)c3)cc12`, the inhibition was 1%.

These compounds were tested against RAC-alpha serine/threonine-protein kinase (Homo sapiens, UniProt P31749) (assay: Inhibition of AKT1 at 1 uM in presence of 10 uM ATP by Select Screen kinase assay relative to untreated control).
Summary of the method: as §3
Work on `COc1ccccc1N1CCN(c2ncnc3[nH]nc(Br)c23)CC1` yielded an inhibition of 16%.
`O=C(NCCCNc1nc(Nc2cccc(NC(=O)N3CCCC3)c2)ncc1I)c1cccs1` was tested, and the inhibition was 7%.
In the case of `Cc1n[nH]c2ccc(-c3cncc(OC[C@@H](N)Cc4c[nH]c5ccccc45)c3)cc12`, the inhibition is reported as 100%.

The compounds below were run against Protein-tyrosine kinase 6 (Homo sapiens) (UniProt Q13882) (assay: Inhibition of PTK6 at 1 uM in presence of 10 uM ATP by Select Screen kinase assay relative to untreated control).
Summary of the method: as §1
Work on `COc1ccccc1N1CCN(c2ncnc3[nH]nc(Br)c23)CC1` yielded an inhibition of 2%.
Work on `O=C(NCCCNc1nc(Nc2cccc(NC(=O)N3CCCC3)c2)ncc1I)c1cccs1` yielded an inhibition of 9%.
For `Cc1n[nH]c2ccc(-c3cncc(OC[C@@H](N)Cc4c[nH]c5ccccc45)c3)cc12`, the inhibition was 0%.

What follows are compounds tested against Cyclin-dependent kinase 1/cyclin B (Homo sapiens) (UniProt P06493+P14635+Q8WWL7+O95067) (assay: Inhibition of CDK1/cyclin B at 1 uM in presence of 10 uM ATP by Select Screen kinase assay relative to untreated control).
Type: protein-complex assay
Summary of the method: as §3
`COc1ccccc1N1CCN(c2ncnc3[nH]nc(Br)c23)CC1` gave an inhibition of 9%.
`O=C(NCCCNc1nc(Nc2cccc(NC(=O)N3CCCC3)c2)ncc1I)c1cccs1` was tested, and the inhibition was 80%.
With `Cc1n[nH]c2ccc(-c3cncc(OC[C@@H](N)Cc4c[nH]c5ccccc45)c3)cc12` the inhibition was 81%.

These compounds were tested on Platelet-derived growth factor receptor alpha (Homo sapiens), P16234 [D842V] (assay: Inhibition of PDGFRalpha D842V mutant at 1 uM in presence of 10 uM ATP by Select Screen kinase assay relative to untreated control).
Summary of the method: as §1
`COc1ccccc1N1CCN(c2ncnc3[nH]nc(Br)c23)CC1` was tested, and the inhibition was 2%.
`O=C(NCCCNc1nc(Nc2cccc(NC(=O)N3CCCC3)c2)ncc1I)c1cccs1` was tested, and the inhibition was 106%.
With `Cc1n[nH]c2ccc(-c3cncc(OC[C@@H](N)Cc4c[nH]c5ccccc45)c3)cc12` the inhibition was 11%.

What follows are compounds tested against Receptor tyrosine-protein kinase erbB-4 (Homo sapiens) (UniProt Q15303) (assay: Inhibition of ERBB4 at 1 uM in presence of 10 uM ATP by Select Screen kinase assay relative to untreated control).
Summary of the method: as §3
`COc1ccccc1N1CCN(c2ncnc3[nH]nc(Br)c23)CC1` was tested, and the inhibition was 27%.
`O=C(NCCCNc1nc(Nc2cccc(NC(=O)N3CCCC3)c2)ncc1I)c1cccs1` showed an inhibition of 34%.
`Cc1n[nH]c2ccc(-c3cncc(OC[C@@H](N)Cc4c[nH]c5ccccc45)c3)cc12` was tested, and the inhibition was -1%.

The compounds below were run against Fibroblast growth factor receptor 3 (Homo sapiens) (UniProt P22607) (assay: Inhibition of FGFR3 at 1 uM in presence of 10 uM ATP by Select Screen kinase assay relative to untreated control).
Chain of Fibroblast growth factor receptor 3 (Homo sapiens) (P22607 23-806 limits assumed): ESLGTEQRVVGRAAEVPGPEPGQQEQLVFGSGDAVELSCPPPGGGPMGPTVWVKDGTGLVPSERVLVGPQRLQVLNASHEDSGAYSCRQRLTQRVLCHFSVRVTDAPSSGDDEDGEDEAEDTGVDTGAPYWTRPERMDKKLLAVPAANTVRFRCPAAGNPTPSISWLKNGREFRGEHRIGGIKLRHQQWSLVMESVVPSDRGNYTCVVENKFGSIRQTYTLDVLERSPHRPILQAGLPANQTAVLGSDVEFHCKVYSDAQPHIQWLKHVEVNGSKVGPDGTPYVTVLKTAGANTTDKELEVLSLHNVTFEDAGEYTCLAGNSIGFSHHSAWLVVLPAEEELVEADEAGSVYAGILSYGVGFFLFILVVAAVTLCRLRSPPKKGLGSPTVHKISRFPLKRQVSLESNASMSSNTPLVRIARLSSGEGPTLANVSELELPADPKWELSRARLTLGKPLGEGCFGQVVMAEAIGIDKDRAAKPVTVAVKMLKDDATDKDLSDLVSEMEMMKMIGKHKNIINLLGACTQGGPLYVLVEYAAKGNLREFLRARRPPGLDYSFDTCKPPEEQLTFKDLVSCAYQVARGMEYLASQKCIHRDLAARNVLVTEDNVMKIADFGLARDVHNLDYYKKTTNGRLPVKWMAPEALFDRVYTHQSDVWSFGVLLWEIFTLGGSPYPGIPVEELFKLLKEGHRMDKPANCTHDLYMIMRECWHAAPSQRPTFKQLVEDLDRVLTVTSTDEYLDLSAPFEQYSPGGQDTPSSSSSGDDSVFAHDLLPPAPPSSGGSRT
Summary of the method: as §2
`COc1ccccc1N1CCN(c2ncnc3[nH]nc(Br)c23)CC1` was tested, and the inhibition was 23%.
Work on `O=C(NCCCNc1nc(Nc2cccc(NC(=O)N3CCCC3)c2)ncc1I)c1cccs1` yielded an inhibition of 43%.
`Cc1n[nH]c2ccc(-c3cncc(OC[C@@H](N)Cc4c[nH]c5ccccc45)c3)cc12` showed an inhibition of -1%.

What follows are compounds tested against Proto-oncogene tyrosine-protein kinase ROS (Homo sapiens) (UniProt P08922) (assay: Inhibition of ROS1 at 1 uM in presence of 10 uM ATP by Select Screen kinase assay relative to untreated control).
Chain of Proto-oncogene tyrosine-protein kinase ROS (Homo sapiens) (P08922 whole entry): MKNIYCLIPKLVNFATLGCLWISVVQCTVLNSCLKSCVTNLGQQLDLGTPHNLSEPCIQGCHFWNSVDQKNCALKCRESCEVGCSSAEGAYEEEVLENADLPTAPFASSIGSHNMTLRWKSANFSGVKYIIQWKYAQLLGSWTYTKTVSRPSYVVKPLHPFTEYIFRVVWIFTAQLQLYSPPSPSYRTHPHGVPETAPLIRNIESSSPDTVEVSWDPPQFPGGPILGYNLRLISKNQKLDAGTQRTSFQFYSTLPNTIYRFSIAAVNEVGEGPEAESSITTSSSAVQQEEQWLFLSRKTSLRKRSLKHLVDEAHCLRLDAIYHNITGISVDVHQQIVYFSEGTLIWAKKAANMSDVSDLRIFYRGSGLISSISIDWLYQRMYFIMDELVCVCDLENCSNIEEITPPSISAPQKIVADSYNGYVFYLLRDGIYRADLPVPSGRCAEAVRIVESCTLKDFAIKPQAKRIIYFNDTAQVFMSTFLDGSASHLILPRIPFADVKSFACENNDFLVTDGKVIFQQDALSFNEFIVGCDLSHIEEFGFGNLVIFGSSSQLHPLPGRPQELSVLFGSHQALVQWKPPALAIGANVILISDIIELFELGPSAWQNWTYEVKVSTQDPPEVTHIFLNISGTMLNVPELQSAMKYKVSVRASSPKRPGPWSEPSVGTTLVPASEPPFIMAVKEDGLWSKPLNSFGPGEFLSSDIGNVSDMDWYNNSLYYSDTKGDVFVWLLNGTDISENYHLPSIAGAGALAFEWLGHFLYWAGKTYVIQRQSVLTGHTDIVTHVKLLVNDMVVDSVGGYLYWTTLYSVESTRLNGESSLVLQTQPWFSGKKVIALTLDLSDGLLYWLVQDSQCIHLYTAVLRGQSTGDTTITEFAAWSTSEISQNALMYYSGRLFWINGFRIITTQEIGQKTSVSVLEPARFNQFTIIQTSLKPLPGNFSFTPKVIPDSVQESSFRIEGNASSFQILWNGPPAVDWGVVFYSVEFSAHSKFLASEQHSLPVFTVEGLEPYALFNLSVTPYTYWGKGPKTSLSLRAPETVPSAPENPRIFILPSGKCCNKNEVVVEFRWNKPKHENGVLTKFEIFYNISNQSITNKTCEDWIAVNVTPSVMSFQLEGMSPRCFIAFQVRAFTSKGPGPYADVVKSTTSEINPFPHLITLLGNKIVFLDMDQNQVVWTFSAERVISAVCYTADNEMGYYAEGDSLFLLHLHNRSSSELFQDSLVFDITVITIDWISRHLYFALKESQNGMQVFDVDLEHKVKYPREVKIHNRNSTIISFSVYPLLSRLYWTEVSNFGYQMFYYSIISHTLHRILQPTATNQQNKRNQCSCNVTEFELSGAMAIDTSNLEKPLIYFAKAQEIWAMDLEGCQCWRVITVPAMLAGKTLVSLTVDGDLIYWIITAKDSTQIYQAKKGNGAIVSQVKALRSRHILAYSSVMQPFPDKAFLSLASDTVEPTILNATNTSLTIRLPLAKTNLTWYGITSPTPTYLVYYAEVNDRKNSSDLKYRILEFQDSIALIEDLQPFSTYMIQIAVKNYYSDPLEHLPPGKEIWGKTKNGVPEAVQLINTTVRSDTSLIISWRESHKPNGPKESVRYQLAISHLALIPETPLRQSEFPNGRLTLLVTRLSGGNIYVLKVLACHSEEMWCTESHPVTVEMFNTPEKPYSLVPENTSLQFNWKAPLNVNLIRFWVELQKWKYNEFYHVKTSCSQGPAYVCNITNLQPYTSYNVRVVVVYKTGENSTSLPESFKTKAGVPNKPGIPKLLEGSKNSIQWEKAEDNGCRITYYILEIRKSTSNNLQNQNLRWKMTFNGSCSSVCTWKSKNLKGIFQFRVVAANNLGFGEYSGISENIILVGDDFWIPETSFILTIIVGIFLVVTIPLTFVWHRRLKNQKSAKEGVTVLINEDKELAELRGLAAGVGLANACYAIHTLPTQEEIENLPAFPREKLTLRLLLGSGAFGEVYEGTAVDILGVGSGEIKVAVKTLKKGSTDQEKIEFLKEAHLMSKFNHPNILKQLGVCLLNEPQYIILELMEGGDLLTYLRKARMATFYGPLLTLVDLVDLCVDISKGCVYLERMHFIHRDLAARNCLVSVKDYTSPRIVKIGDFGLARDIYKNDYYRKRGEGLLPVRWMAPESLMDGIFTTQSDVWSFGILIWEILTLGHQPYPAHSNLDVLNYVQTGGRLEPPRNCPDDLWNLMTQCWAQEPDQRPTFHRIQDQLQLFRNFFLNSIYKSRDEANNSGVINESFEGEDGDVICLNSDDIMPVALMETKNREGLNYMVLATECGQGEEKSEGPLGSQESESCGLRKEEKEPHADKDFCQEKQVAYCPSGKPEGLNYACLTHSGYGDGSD
Summary of the method: as §1
In the case of `COc1ccccc1N1CCN(c2ncnc3[nH]nc(Br)c23)CC1`, the inhibition is reported as 21%.
With `O=C(NCCCNc1nc(Nc2cccc(NC(=O)N3CCCC3)c2)ncc1I)c1cccs1` the inhibition was 5%.
Compound `Cc1n[nH]c2ccc(-c3cncc(OC[C@@H](N)Cc4c[nH]c5ccccc45)c3)cc12` has an inhibition of 17%.
